Each structure is given as a SMILES string.

The source of these data is PMC11439923 (Scientific Reports, 2024).

One series relates to FaDu spheroids. Kind of series: Three-dimensional culture, spheroid live/dead staining. The format is cell-based, human. The conditions noted are these: 50 µM cisplatin, 72 h. The procedure, abridged: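 FaDu seeded 500 cells/well in U-bottom ultralow-attachment plates, spheroids formed over 72 h at 37 °C, 5% CO2. Spheroids exposed 72 h to a concentration series of test compound or platinum reference. Stained 1 h with Hoechst 33342 (live) and ethidium homodimer-1 (dead), imaged by high-content system. Read-out: Hoechst/EthD-1 mean fluorescence intensity ratio. One-way ANOVA with Tukey's test.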

Another series relates to healthy mice. The conditions noted are these: cited from earlier work.
Series [1] has as its system HNSCC cell lines (FaDu, Cal-27, and Ca9-22). Kind of series: Cell viability assay. The format is cell-based, human. The conditions noted are these: Cal-27 and FaDu; 1 µM single agent; 48 and 72 h; MTT. The procedure, abridged:
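Seeded 8 × 10^3 cells/well in 10% FBS medium: MEM for Ca9-22; high-glucose DMEM for FaDu, Cal-27, HaCaT; DMEM/F12 for HK-2. Grown 24 h at 37 °C, 5% CO2, then dosed 24, 48 or 72 h: derivatives 0.001–20 µM, parent glycoside and platinum reference 0.01–50 µM. MTT 0.5 mg/ml 4 h, formazan dissolved in DMSO, A570. IC50 by nonlinear regression. Triplicate, ≥3 independent experiments.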

Another series relates to cathepsin D (CTSD). Kind of series: Western blot of cathepsin D. The format is cell-based, human. The conditions noted are these: 36 h, ECDD-S18 0.1, 1, 2 µM, bafilomycin A1 0.1 µM, vs DMSO. The procedure, abridged: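 Cal-27 or FaDu seeded 5 × 10^5 cells per 60 mm dish for 24 h, treated 36 h with test compound (0.1, 1, 2 µM), 0.1 µM bafilomycin A1 or DMSO. RIPA lysates run on SDS-PAGE, transferred to PVDF, blocked in 5% milk 1 h. Probed overnight at 4 °C for pro/mature cathepsin D, N-cadherin, GAPDH; HRP secondary, ECL on film. Densitometry normalised to GAPDH, fold change versus untreated.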

Another series concerns CTSD mRNA. The experiment in a line: Quantitative RT-PCR of CTSD. Format: cell-based, human. The conditions noted are these: 36 h, ECDD-S18 0.1, 1, 2 µM, bafilomycin A1 0.1 µM, vs DMSO.
In the next series the test system is V-ATPase activity. The experiment in a line: LysoTracker Red staining. Format: cell-based, human. The conditions noted are these: Cal-27 and FaDu; 0.1 µM; 24 h. The method in brief: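 Cal-27 and FaDu plated 8 × 10^3 cells/well in black 96-well plates for 24 h. Treated 24 h with test compound (0.1, 1, 2 µM) or 0.1 µM bafilomycin A1. LysoTracker 2 h, immediate fixation in 4% paraformaldehyde 20 min, DAPI 30 min at room temperature. Lysosomal fluorescence intensity quantified by high-content imaging.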

Series [2] deals with E-cadherin mRNA and protein. The experiment in a line: E-cadherin expression. The format is cell-based, human. The conditions noted are these: Cal-27 and FaDu; 36 h; ECDD-S18 0.1, 1, 2 µM, bafilomycin A1 0.1 µM.

Consider `N.N.[Cl][Pt][Cl]` [Cisplatin], for which the “Live/dead cell ratio (Hoechst 33342 to EthD-1)” value in the series with FaDu spheroids is given as “significantly reduced”. For the same compound, in the series on healthy mice, the “WBC and RBC levels” value is reported as “marked decrease”; the body weight loss was 30–40%. For the same compound, in series [1], the cell viability entry is “slight suppression”.
Turning to `CO/C1=C\C(C)=C\[C@@H](C)[C@@H](O)[C@@H](C)C/C(C)=C/C=C/[C@H](OC)[C@@H]([C@@H](C)[C@@H](O)[C@H](C)[C@@]2(O)C[C@@H](O)[C@H](C)[C@@H](C(C)C)O2)OC1=O` [bafilomycin A1], the “protein expression of mature CTSD” value with cathepsin D (CTSD) (Cal-27) and with cathepsin D (CTSD) (FaDu) was “downregulated” in each case. Further, the “mRNA expression of CTSD” value in the series with CTSD mRNA (Cal-27) and in the series on CTSD mRNA (FaDu) was “significantly decreased” throughout. Also, in the series with V-ATPase activity, the “LysoTracker red fluorescence intensity relative to DMSO control” value is “significantly decreased”. In series [2], the “expression of E-cadherin mRNA and protein” value was “no effect”.
